{"source": "ChEMBL document CHEMBL4033799", "about": "“Stable and Long-Lasting, Novel Bicyclic Peptide Plasma Kallikrein Inhibitors for the Treatment of Diabetic Macular Edema” (J Med Chem, 2018)", "test_system": "Rattus norvegicus", "assay": "Antiinflammatory activity in Sprague-Dawley rat carrageenan-induced paw edema model assessed as inhibition of paw edema AUC (0 to 2 hrs) at 10 to 30 mg/kg, ip pretreated for 15 mins followed by carrageenan challenge", "type": "functional, organism-based", "summary_of_the_method": "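Male Sprague-Dawley rats received peptide IP (30, 10 or 3 mg/kg), or indomethacin IP at 5 mg/kg, 15 min before subplantar carrageenan. Paw volume was followed over time against a vehicle group.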", "note": "Active and inactive are the calls of the source. The rule behind the calls is not given here."}
{"smiles": "CC(=O)N[C@H]1CSCc2cc3cc(c2)CSC[C@H](C(=O)N[C@@H](C)C(=O)N(C)CC(=O)N(C)CC(=O)N(C)CC(=O)N[C@H](CCCNC(=N)N)C(=O)N[C@H](CCCNC(=N)N)C(=O)O)NC(=O)[C@H](CC(C)C)NC(=O)[C@@H]2CCCN2C(=O)[C@H](C)NC(=O)[C@H](CC(=O)O)NC(=O)[C@H](Cc2c[nH]c4ccccc24)NC(=O)[C@@H]2CCCN2C(=O)[C@H](CSC3)NC(=O)[C@H](Cc2c[nH]c3ccccc23)NC(=O)[C@@H]2CCCN2C(=O)[C@H](CC(N)=O)NC(=O)[C@H](Cc2c[nH]c3ccccc23)NC(=O)[C@H]([C@@H](C)O)NC(=O)[C@H](CC(N)=O)NC1=O", "values": [{"measurement": "inhibition", "value": "Active"}]}
